Measured values: ChEMBL document CHEMBL2384977, “Synthesis and biological evaluation of novel styryl benzimidazole derivatives as probes for imaging of neurofibrillary tangles in Alzheimer's disease” (Bioorg Med Chem, 2013)

Tests used:
[1] = test system: Spleen; assay: Biodistribution in ddY mouse spleen at 13.2 to 20.6 kBq, iv measured at 10 mins by gamma counting analysis; assay type: ADME, organism-based; details: in vivo
Method in brief: (§1)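 Male ddY mice, 5 weeks old, received the 125I-labelled tracer (13.2–20.6 kBq) intravenously in the tail vein, in 100 µL saline containing ethanol. Animals were sacrificed at 2, 10, 30 and 60 min. Tissue radioactivity is expressed as %ID/g, mean (SD) of 5 animals.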

[2] = test system: Brain; assay: Biodistribution in ddY mouse brain at 13.2 to 20.6 kBq, iv measured at 30 mins by gamma counting analysis; assay type: ADME, organism-based; details: in vivo, 0.5 h; method in brief: as §1
[3] = test system: Kidney; assay: Biodistribution in ddY mouse kidney at 13.2 to 20.6 kBq, iv measured at 2 mins by gamma counting analysis; assay type: ADME, organism-based; details: in vivo; method in brief: as §1
[4] = test system: Spleen; assay: Biodistribution in ddY mouse spleen at 13.2 to 20.6 kBq, iv measured at 2 mins by gamma counting analysis; assay type: ADME, organism-based; details: in vivo; method in brief: as §1
[5] = test system: Lung; assay: Biodistribution in ddY mouse lung at 13.2 to 20.6 kBq, iv measured at 10 mins by gamma counting analysis; assay type: ADME, organism-based; details: in vivo; method in brief: as §1
[6] = test system: Brain; assay: Drug uptake in gray matter of alzheimer disease patient brain at 92.5 kBq after 1 hr by autoradiographic analysis; assay type: ADME, tissue-based; details: human, in vitro
Method in brief: (§2)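 Postmortem AD brain (person), 6 µm paraffin sections, deparaffinized in xylene and a graded ethanol series. Sections were incubated with the 125I tracer (92.5 kBq/100 µL) for 1 h at room temperature, then dipped in 50% EtOH for 2 h and rinsed in water. Imaging plates were exposed overnight. Adjacent sections were immunostained with AT8 (phospho-tau) and BC05 (Abeta1-42).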

[7] = test system: Stomach; assay: Biodistribution in ddY mouse stomach at 13.2 to 20.6 kBq, iv measured per organ at 2 mins by gamma counting analysis; assay type: ADME, organism-based; details: in vivo
Method in brief: (§3)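 Male ddY mice, 5 weeks old, were injected in the tail vein with the 125I tracer (13.2–20.6 kBq) in 100 µL saline containing ethanol. Sacrifice at 2, 10, 30 and 60 min. Stomach radioactivity is expressed as %ID per whole organ, mean (SD) of 5 animals.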

[8] = test system: Blood; assay: Biodistribution in ddY mouse blood at 13.2 to 20.6 kBq, iv measured at 30 mins by gamma counting analysis; assay type: ADME, organism-based; details: in vivo, 0.5 h; method in brief: as §1
[9] = test system: Lung; assay: Biodistribution in ddY mouse lung at 13.2 to 20.6 kBq, iv measured at 60 mins by gamma counting analysis; assay type: ADME, organism-based; details: in vivo, 1 h; method in brief: as §1
[10] = test system: Blood; assay: Biodistribution in ddY mouse blood at 13.2 to 20.6 kBq, iv measured at 60 mins by gamma counting analysis; assay type: ADME, organism-based; details: in vivo, 1 h; method in brief: as §1
[11] = test system: Blood; assay: Biodistribution in ddY mouse blood at 13.2 to 20.6 kBq, iv measured at 2 mins by gamma counting analysis; assay type: ADME, organism-based; details: in vivo; method in brief: as §1
[12] = test system: Stomach; assay: Biodistribution in ddY mouse stomach at 13.2 to 20.6 kBq, iv measured per organ at 60 mins by gamma counting analysis; assay type: ADME, organism-based; details: in vivo, 1 h; method in brief: as §3
[13] = test system: Kidney; assay: Biodistribution in ddY mouse kidney at 13.2 to 20.6 kBq, iv measured at 10 mins by gamma counting analysis; assay type: ADME, organism-based; details: in vivo; method in brief: as §1
[14] = test system: Brain; assay: Biodistribution in ddY mouse brain at 13.2 to 20.6 kBq, iv measured at 2 mins by gamma counting analysis; assay type: ADME, organism-based; details: in vivo; method in brief: as §1
[15] = test system: Heart; assay: Biodistribution in ddY mouse heart at 13.2 to 20.6 kBq, iv measured at 60 mins by gamma counting analysis; assay type: ADME, organism-based; details: in vivo, 1 h; method in brief: as §1
[16] = test system: Intestine; assay: Biodistribution in ddY mouse intestine at 13.2 to 20.6 kBq, iv measured at 30 mins by gamma counting analysis; assay type: ADME, organism-based; details: in vivo, 0.5 h; method in brief: as §1
[17] = test system: Heart; assay: Biodistribution in ddY mouse heart at 13.2 to 20.6 kBq, iv measured at 2 mins by gamma counting analysis; assay type: ADME, organism-based; details: in vivo; method in brief: as §1
[18] = test system: Lung; assay: Biodistribution in ddY mouse lung at 13.2 to 20.6 kBq, iv measured at 2 mins by gamma counting analysis; assay type: ADME, organism-based; details: in vivo; method in brief: as §1
[19] = test system: Spleen; assay: Biodistribution in ddY mouse spleen at 13.2 to 20.6 kBq, iv measured at 60 mins by gamma counting analysis; assay type: ADME, organism-based; details: in vivo, 1 h; method in brief: as §1
[20] = test system: Brain; assay: Biodistribution in ddY mouse brain at 13.2 to 20.6 kBq, iv measured at 60 mins by gamma counting analysis; assay type: ADME, organism-based; details: in vivo, 1 h; method in brief: as §1
[21] = test system: Intestine; assay: Biodistribution in ddY mouse intestine at 13.2 to 20.6 kBq, iv measured at 2 mins by gamma counting analysis; assay type: ADME, organism-based; details: in vivo; method in brief: as §1
[22] = test system: Intestine; assay: Biodistribution in ddY mouse intestine at 13.2 to 20.6 kBq, iv measured at 10 mins by gamma counting analysis; assay type: ADME, organism-based; details: in vivo; method in brief: as §1
[23] = test system: Brain; assay: Drug uptake in white matter of alzheimer disease patient brain at 92.5 kBq after 1 hr by autoradiographic analysis; assay type: ADME, tissue-based; details: human, in vitro; method in brief: as §2
[24] = test system: Liver; assay: Biodistribution in ddY mouse liver at 13.2 to 20.6 kBq, iv measured at 30 mins by gamma counting analysis; assay type: ADME, organism-based; details: in vivo, 0.5 h; method in brief: as §1
[25] = test system: Kidney; assay: Biodistribution in ddY mouse kidney at 13.2 to 20.6 kBq, iv measured at 60 mins by gamma counting analysis; assay type: ADME, organism-based; details: in vivo, 1 h; method in brief: as §1
[26] = test system: Intestine; assay: Biodistribution in ddY mouse intestine at 13.2 to 20.6 kBq, iv measured at 60 mins by gamma counting analysis; assay type: ADME, organism-based; details: in vivo, 1 h; method in brief: as §1
[27] = test system: Pancreas; assay: Biodistribution in ddY mouse pancreas at 13.2 to 20.6 kBq, iv measured at 2 mins by gamma counting analysis; assay type: ADME, organism-based; details: in vivo; method in brief: as §1
[28] = test system: Brain; assay: Drug uptake in human brain at 92.5 kBq after 1 hr by autoradiographic analysis; assay type: ADME, tissue-based
[29] = test system: Brain; assay: Ratio of drug level in ddY mouse brain at 13.2 to 20.6 kBq, iv measured at 2 mins to drug level in ddY mouse brain at 13.2 to 20.6 kBq, iv measured at 60 mins; assay type: ADME, organism-based; details: in vivo
Method in brief: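 Tail-vein injection of the 125I tracer (13.2–20.6 kBq, saline with ethanol) into male 5-week-old ddY mice. The ratio is brain uptake (%ID/g) at 2 min divided by brain uptake at 60 min, from groups of 5 animals.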

[30] = test system: Liver; assay: Biodistribution in ddY mouse liver at 13.2 to 20.6 kBq, iv measured at 60 mins by gamma counting analysis; assay type: ADME, organism-based; details: in vivo, 1 h; method in brief: as §1
[31] = test system: Heart; assay: Biodistribution in ddY mouse heart at 13.2 to 20.6 kBq, iv measured at 10 mins by gamma counting analysis; assay type: ADME, organism-based; details: in vivo; method in brief: as §1
[32] = test system: Blood; assay: Biodistribution in ddY mouse blood at 13.2 to 20.6 kBq, iv measured at 10 mins by gamma counting analysis; assay type: ADME, organism-based; details: in vivo; method in brief: as §1
[33] = test system: Stomach; assay: Biodistribution in ddY mouse stomach at 13.2 to 20.6 kBq, iv measured per organ at 30 mins by gamma counting analysis; assay type: ADME, organism-based; details: in vivo, 0.5 h; method in brief: as §3
[34] = test system: Brain; assay: Biodistribution in ddY mouse brain at 13.2 to 20.6 kBq, iv measured at 10 mins by gamma counting analysis; assay type: ADME, organism-based; details: in vivo; method in brief: as §1
[35] = test system: Spleen; assay: Biodistribution in ddY mouse spleen at 13.2 to 20.6 kBq, iv measured at 30 mins by gamma counting analysis; assay type: ADME, organism-based; details: in vivo, 0.5 h; method in brief: as §1
[36] = test system: Heart; assay: Biodistribution in ddY mouse heart at 13.2 to 20.6 kBq, iv measured at 30 mins by gamma counting analysis; assay type: ADME, organism-based; details: in vivo, 0.5 h; method in brief: as §1
[37] = test system: Pancreas; assay: Biodistribution in ddY mouse pancreas at 13.2 to 20.6 kBq, iv measured at 30 mins by gamma counting analysis; assay type: ADME, organism-based; details: in vivo, 0.5 h; method in brief: as §1
[38] = test system: Pancreas; assay: Biodistribution in ddY mouse pancreas at 13.2 to 20.6 kBq, iv measured at 60 mins by gamma counting analysis; assay type: ADME, organism-based; details: in vivo, 1 h; method in brief: as §1
[39] = test system: Stomach; assay: Biodistribution in ddY mouse stomach at 13.2 to 20.6 kBq, iv measured per organ at 10 mins by gamma counting analysis; assay type: ADME, organism-based; details: in vivo; method in brief: as §3
[40] = test system: Lung; assay: Biodistribution in ddY mouse lung at 13.2 to 20.6 kBq, iv measured at 30 mins by gamma counting analysis; assay type: ADME, organism-based; details: in vivo, 0.5 h; method in brief: as §1
[41] = test system: Liver; assay: Biodistribution in ddY mouse liver at 13.2 to 20.6 kBq, iv measured at 10 mins by gamma counting analysis; assay type: ADME, organism-based; details: in vivo; method in brief: as §1
[42] = test system: Pancreas; assay: Biodistribution in ddY mouse pancreas at 13.2 to 20.6 kBq, iv measured at 10 mins by gamma counting analysis; assay type: ADME, organism-based; details: in vivo; method in brief: as §1
[43] = test system: Kidney; assay: Biodistribution in ddY mouse kidney at 13.2 to 20.6 kBq, iv measured at 30 mins by gamma counting analysis; assay type: ADME, organism-based; details: in vivo, 0.5 h; method in brief: as §1
[44] = test system: Liver; assay: Biodistribution in ddY mouse liver at 13.2 to 20.6 kBq, iv measured at 2 mins by gamma counting analysis; assay type: ADME, organism-based; details: in vivo; method in brief: as §1
[45] = 1-Octanol-PBS buffer partition coefficient, log P of the compound at 0.37 MBq after 2 mins by gamma counting analysis; assay type: physicochemical

Work on `CN(C)c1ccc(/C=C/c2nc3ccc([125I])cc3[nH]2)cc1` yielded a Drug uptake [1] of 3.69 % ID/g, a Drug uptake [2] of 0.68 % ID/g and a Drug uptake [3] of 11.7 % ID/g. The Drug uptake [4] was 3.48 % ID/g, the Drug uptake [5] was 3.98 % ID/g and the Drug uptake [6] was “Active”. For the same compound, the Drug uptake [7] was 1.67 %ID, the Drug uptake [8] was 1.88 % ID/g and the Drug uptake [9] was 1.39 % ID/g. The Drug uptake [10] was 1.28 % ID/g, the Drug uptake [11] was 3.83 % ID/g and the Drug uptake [12] was 3.56 %ID. For the same compound, the Drug uptake [13] was 7.28 % ID/g, the Drug uptake [14] was 3.28 % ID/g and the Drug uptake [15] was 1.12 % ID/g. The Drug uptake [16] was 18.2 % ID/g, the Drug uptake [17] was 8.56 % ID/g and the Drug uptake [18] was 7.39 % ID/g. It also gave a Drug uptake [19] of 1.42 % ID/g, a Drug uptake [20] of 0.33 % ID/g and a Drug uptake [21] of 3.11 % ID/g. The Drug uptake [22] was 9.22 % ID/g, the Drug uptake [23] was “Not Active” and the Drug uptake [24] was 14.9 % ID/g. For the same compound, the Drug uptake [25] was 2.26 % ID/g, the Drug uptake [26] was 26.5 % ID/g and the Drug uptake [27] was 5.4 % ID/g. The Drug uptake [28] was “Not Active”, the Ratio [29] was 9.94 and the Drug uptake [30] was 10.1 % ID/g. The Drug uptake [31] was 3.46 % ID/g, the Drug uptake [32] was 3.24 % ID/g and the Drug uptake [33] was 3.83 %ID. The Drug uptake [34] was 1.61 % ID/g, the Drug uptake [35] was 2.66 % ID/g and the Drug uptake [36] was 2 % ID/g. It also gave a Drug uptake [37] of 1.67 % ID/g, a Drug uptake [38] of 0.89 % ID/g and a Drug uptake [39] of 2.82 %ID. The Drug uptake [40] was 2.2 % ID/g, the Drug uptake [41] was 19.2 % ID/g and the Drug uptake [42] was 3.31 % ID/g. It also gave a Drug uptake [43] of 4.32 % ID/g, a Drug uptake [44] of 17.4 % ID/g and a logP at 2 min [45] of 2.23.
